# According to ChEMBL document CHEMBL5724801, “EUbOPEN Chemogenomics Library - Multiplex” (2024):
# Several values for one entry are separate records, joined by “and”; a condition that tells them apart may be missing. Equal entries are not always repeated.
# Tested on: HEK-293T
# Test: Multiplex assay against HEK293T
# Type: toxicity, cell-based
# Details: human
# Method in brief: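 Tubulin, mitochondrial-mass and membrane-permeability phenotypes are per cents of healthy-nucleus cells. Cells were gated by CellPathfinder machine learning into Hoechst high-intensity objects or normal cells, normal cells into healthy, pyknosed or fragmented nuclei, and pyknosed cells into mitotic or apoptotic. Before that, live cells stained at seeding with Hoechst33342, BioTracker Green Microtubule Cytoskeleton Dye, MitoTracker Red and Annexin V Alexa Fluor 680 were imaged on a CQ1 microscope at 37°C and 5% CO2 after compound addition.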
# [1] = 12 h, 1 µM, compound concentration 1 uM
# [2] = 12 h, 10 µM, compound concentration 10 uM
# [3] = 24 h, 1 µM, compound concentration 1 uM
# [4] = 24 h, 10 µM, compound concentration 10 uM
# [5] = 48 h, 1 µM, compound concentration 1 uM
# [6] = 48 h, 10 µM, compound concentration 10 uM
structure (smiles),measurement,setting,value
Cc1cc(O)c(-c2ccc([C@@H](C)CN(C)C)cc2)c2c1[nH]c(=O)c1sccc12,Population Membrane Permeable-Phenotype (%),[1],0% and 1% and 7.14%
same,Population Mitotic Cells (%),[1],88.89% [middle of 4 runs]
same,Population Normal (%),[1],72% and 71% and 100%
same,Population Tubulin-Different-Phenotype (%),[1],74% [middle of 4 runs]
same,Total Cell Count,[1],209 and 207 and 208 and 140
same,Population Fragmented Nuclei (%),[2],6% and 7% and 2.23% and 0.71%
same,Population Membrane Permeable-Phenotype (%),[2],0% and 2.04% and 9.09%
same,Population Mitotic Cells (%),[2],62.79% [middle of 4 runs]
same,Population Normal (%),[2],58% and 71% and 100%
same,Population Pyknosed Nuclei (%),[2],75.89% [middle of 4 runs]
same,Population Tubulin-Different-Phenotype (%),[2],60% and 72% and 75.51% and 63.64%
same,Total Cell Count,[2],268 and 195 and 224 and 141
same,Population Apoptotic (%),[3],65% and 68% and 44.06% and 39.32%
same,Population Fragmented Nuclei (%),[3],9% and 2.63% and 2.94%
same,Population Hoechst High Intensity Objects (%),[3],21% and 1.72% and 0%
same,Population Membrane Permeable-Phenotype (%),[3],0% and 6.67%
same,Population Mitochondria Different-Phenotype (%),[3],89% [middle of 4 runs]
same,Population Mitotic Cells (%),[3],34% and 31% and 55.94% and 60.68%
same,Population Normal (%),[3],78% and 98.28% and 100%
same,Population Tubulin-Different-Phenotype (%),[3],67% [middle of 4 runs]
same,Total Cell Count,[3],230 and 205 and 232 and 136
same,Population Apoptotic (%),[4],73% and 85% and 61.29% and 65.71%
same,Population Fragmented Nuclei (%),[4],8% and 7% and 0.96% and 1.33%
same,Population Membrane Permeable-Phenotype (%),[4],1.92% [middle of 4 runs]
same,Population Mitochondria Different-Phenotype (%),[4],92% [middle of 4 runs]
same,Population Mitotic Cells (%),[4],34.29% [middle of 4 runs]
same,Population Normal (%),[4],63% and 74% and 99.52% and 100%
same,Population Tubulin-Different-Phenotype (%),[4],70% and 80% and 96.15% and 62.5%
same,Total Cell Count,[4],290 and 203 and 210 and 150
same,Population Apoptotic (%),[5],86% and 69% and 73.55% and 70.43%
same,Population Hoechst High Intensity Objects (%),[5],24% [middle of 4 runs]
same,Population Membrane Permeable-Phenotype (%),[5],0%
same,Population Mitochondria Different-Phenotype (%),[5],90% and 96% and 92% and 88.89%
same,Population Mitotic Cells (%),[5],29.57% [middle of 4 runs]
same,Population Normal (%),[5],75% and 74% and 99.03% and 100%
same,Population Tubulin-Different-Phenotype (%),[5],76% and 70% and 42.67% and 77.78%
same,Total Cell Count,[5],249 and 212 and 206 and 135
same,Population Apoptotic (%),[6],86% and 87% and 92.81% and 91.73%
same,Population Fragmented Nuclei (%),[6],13% [middle of 4 runs]
same,Population Membrane Permeable-Phenotype (%),[6],1% and 0% and 1.56%
same,Population Mitochondria Different-Phenotype (%),[6],92% and 100% and 87.5%
same,Population Mitotic Cells (%),[6],13% and 12% and 7.19% and 8.27%
same,Population Normal (%),[6],59% and 65% and 99.52% and 100%
same,Population Tubulin-Different-Phenotype (%),[6],54% and 73% and 90.62% and 87.5%
same,Total Cell Count,[6],223 [middle of 4 runs]
CC/C(=C(\c1ccc(O)cc1)c1ccc(OCCN(C)C)cc1)c1ccccc1 [AFIMOXIFENE],Population Apoptotic (%),[1],6.54% and 11.93%
same,Population Fragmented Nuclei (%),[1],0.55% and 3.45%
same,Population Healthy Nuclei (%),[1],57.18% and 21.38%
same,Population Hoechst High Intensity Objects (%),[1],0.28% and 0%
same,Population Membrane Permeable-Phenotype (%),[1],0.48% and 0%
same,Population Mitochondria Different-Phenotype (%),[1],43.96% and 29.03%
same,Population Mitotic Cells (%),[1],93.46% and 88.07%
same,Population Normal (%),[1],99.72% and 100%
same,Population Pyknosed Nuclei (%),[1],42.27% and 75.17%
same,Total Cell Count,[1],363 and 145
same,Population Apoptotic (%),[2],25.32% and 29.82%
same,Population Fragmented Nuclei (%),[2],2.69% and 7.52%
same,Population Hoechst High Intensity Objects (%),[2],0%
same,Population Mitochondria Different-Phenotype (%),[2],25.19% and 44.44%
same,Population Mitotic Cells (%),[2],74.68% and 70.18%
same,Population Normal (%),[2],100%
same,Population Pyknosed Nuclei (%),[2],53.2% and 85.71%
same,Population Tubulin-Different-Phenotype (%),[2],8.4% and 22.22%
same,Total Cell Count,[2],297 and 133
same,Population Apoptotic (%),[3],8.84% and 19.33%
same,Population Fragmented Nuclei (%),[3],1.87% and 0.54%
same,Population Healthy Nuclei (%),[3],75.2% and 35.48%
same,Population Hoechst High Intensity Objects (%),[3],0%
same,Population Membrane Permeable-Phenotype (%),[3],1.45% and 3.03%
same,Population Mitochondria Different-Phenotype (%),[3],15.56% and 16.67%
same,Population Mitotic Cells (%),[3],91.16% and 80.67%
same,Population Normal (%),[3],100%
same,Population Pyknosed Nuclei (%),[3],22.93% and 63.98%
same,Population Tubulin-Different-Phenotype (%),[3],15.56% and 13.64%
same,Population Apoptotic (%),[4],49.01% and 63.64%
same,Population Fragmented Nuclei (%),[4],2.59% and 6.2%
same,Population Hoechst High Intensity Objects (%),[4],0%
same,Population Membrane Permeable-Phenotype (%),[4],0.44% and 4.55%
same,Population Mitochondria Different-Phenotype (%),[4],40.44% and 36.36%
same,Population Mitotic Cells (%),[4],50.99% and 36.36%
same,Population Normal (%),[4],100%
same,Population Pyknosed Nuclei (%),[4],39.12% and 76.74%
same,Population Tubulin-Different-Phenotype (%),[4],28.44% and 27.27%
same,Total Cell Count,[4],386 and 129
same,Population Apoptotic (%),[5],7.69% and 13.19%
same,Population Fragmented Nuclei (%),[5],1.84% and 1.61%
same,Population Healthy Nuclei (%),[5],85.71% and 61.85%
same,Population Hoechst High Intensity Objects (%),[5],0% and 0.8%
same,Population Membrane Permeable-Phenotype (%),[5],6.52% and 3.25%
same,Population Mitochondria Different-Phenotype (%),[5],18.34% and 27.92%
same,Population Mitotic Cells (%),[5],92.31% and 86.81%
same,Population Normal (%),[5],100% and 99.2%
same,Population Pyknosed Nuclei (%),[5],12.45% and 36.55%
same,Population Apoptotic (%),[6],39.87% and 62.5%
same,Population Fragmented Nuclei (%),[6],2.24% and 6.98%
same,Population Healthy Nuclei (%),[6],66.53% and 24.81%
same,Population Hoechst High Intensity Objects (%),[6],0.2% and 0%
same,Population Membrane Permeable-Phenotype (%),[6],3.37% and 9.38%
same,Population Mitochondria Different-Phenotype (%),[6],77.3% and 65.62%
same,Population Mitotic Cells (%),[6],60.13% and 37.5%
same,Population Normal (%),[6],99.8% and 100%
same,Population Pyknosed Nuclei (%),[6],31.22% and 68.22%
